The values that follow come from ChEMBL document CHEMBL4813976, “Rational drug design of benzothiazole-based derivatives as potent signal transducer and activator of transcription 3 (STAT3) signaling pathway inhibitors” (Eur J Med Chem, 2021).

Test [1] addresses T1, Signal transducer and activator of transcription 3 (Homo sapiens, UniProt P40763). The test is described as follows: Inhibition of IL-6 induced STAT3 transcriptional activity in human HepG2 cells incubated for 1 hr followed by stimulation with IL-6 for 5.5 hrs by luciferase reporter gene assay. The format is cell-based. Summed up:
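STAT3-dependent luciferase reporter assay in HepG2 cells with IL-6 stimulation; IC50 given as mean ± SD of at least three independent experiments.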
In general terms: Reporter assays use an easily measured gene product as a stand-in for the process of interest.

A further test relates to MDA-MB-468. The test is described as follows: Antiproliferative activity against human MDA-MB-468 cells overexpressing STAT3 assessed as inhibition of cell growth incubated for 72 hrs by MTT assay. The format is functional, cell-based. Particulars: MDA-MB-468, 72 h. An outline of the steps:
(§1)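 MTT proliferation assay; MDA-MB-468 grown in DMEM/F-12 and HEL in high-glucose DMEM, each with 10% FBS and penicillin/streptomycin, at 37 °C under 5% CO₂. IC50 given as mean ± SD of at least three independent experiments.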

The test system of the next test is HEL. The experiment in a line: Antiproliferative activity against human HEL cells harboring JAK2 V617F mutant assessed as inhibition of cell growth incubated for 72 hrs by MTT assay. The test is classed as functional, cell-based. Summed up:
as §1

For a further test, the system named is MCF7. The test is described as follows: Antiproliferative activity against human MCF7 cells expressing low levels of STAT3 assessed as inhibition of cell growth incubated for 72 hrs by MTT assay. The format is functional, cell-based. Particulars: MCF7, 72 h. An outline of the steps:
(§2)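 MTT proliferation assay on MCF-7 and MDA-MB-453 cells; IC50 given as mean ± SD of at least two independent experiments.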
For orientation: Tetrazolium assays rely on reduction of a dye to a coloured formazan, in cell work by metabolically active cells.

Test [2] concerns the target T1, Signal transducer and activator of transcription 3. The experiment in a line: Displacement of 5'-FAM-GpYLPQTV-NH2 from His-tagged STAT3-SH2 domain (127 to 722 residues) (unknown origin) assessed as binding rate at 20 uM […] by fluorescence polarization assay. Particulars: time 90.0 min. A general note: In fluorescence polarisation assays a small probe gives low polarisation when free and higher when bound to something large.

Test [3] has the same target. The experiment in a line: Displacement of 5'-FAM-GpYLPQTV-NH2 from His-tagged STAT3-SH2 domain (127 to 722 residues) (unknown origin) assessed as binding rate at 100 uM […] by fluorescence polarization assay. The conditions noted are these: time 90.0 min.
A further test concerns MDA-MB-453. The test is described as follows: Antiproliferative activity against human MDA-MB-453 cells expressing low levels of STAT3 assessed as inhibition of cell growth incubated for 72 hrs by MTT assay. The test is classed as functional, cell-based. Particulars: MDA-MB-453, 72 h. Summed up:
as §2

The target of test [4] is T1, Signal transducer and activator of transcription 3. The test is described as follows: Displacement of 5'-FAM-GpYLPQTV-NH2 from His-tagged STAT3-SH2 domain (127 to 722 residues) (unknown origin) assessed as binding rate at 50 uM […] by fluorescence polarization assay. The conditions noted are these: time 90.0 min.
Test [5] has the same target. The test is described as follows: Binding affinity to His-tagged STAT3-SH2 domain (127 to 722 residues) (unknown origin) by surface plasmon resonance analysis. An outline of the steps: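 SPR on a Biacore T200 with STAT3 SH2 domain. Analytes were run as concentration series, and KD was taken as the equilibrium constant.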

T1 sequence (P40763 whole entry): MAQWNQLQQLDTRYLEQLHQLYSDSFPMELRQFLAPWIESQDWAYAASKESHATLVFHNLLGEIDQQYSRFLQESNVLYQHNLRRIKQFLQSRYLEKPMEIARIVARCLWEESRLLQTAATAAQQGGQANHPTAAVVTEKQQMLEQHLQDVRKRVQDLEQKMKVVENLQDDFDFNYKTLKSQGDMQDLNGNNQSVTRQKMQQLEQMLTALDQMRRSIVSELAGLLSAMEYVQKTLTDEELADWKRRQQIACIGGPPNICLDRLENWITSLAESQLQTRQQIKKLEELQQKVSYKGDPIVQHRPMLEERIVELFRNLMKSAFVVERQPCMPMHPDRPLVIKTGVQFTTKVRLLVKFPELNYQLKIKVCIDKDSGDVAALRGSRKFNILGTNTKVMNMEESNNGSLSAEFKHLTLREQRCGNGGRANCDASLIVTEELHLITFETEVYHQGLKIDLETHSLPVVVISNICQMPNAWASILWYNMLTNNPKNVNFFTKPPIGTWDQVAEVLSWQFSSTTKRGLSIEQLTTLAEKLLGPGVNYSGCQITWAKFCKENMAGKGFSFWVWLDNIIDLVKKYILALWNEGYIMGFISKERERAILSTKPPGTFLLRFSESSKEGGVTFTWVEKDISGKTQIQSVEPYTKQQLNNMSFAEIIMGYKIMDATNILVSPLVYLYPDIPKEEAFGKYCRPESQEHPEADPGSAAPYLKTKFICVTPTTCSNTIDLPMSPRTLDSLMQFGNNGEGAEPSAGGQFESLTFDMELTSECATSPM

Broadly, the IC50 is the concentration at which inhibition is half-maximal. `CCCC(C)Oc1ccc(C(=O)Nc2ccc3nc(SCC(=O)N[C@@H](C)c4ccccc4)sc3c2)cc1OC` (stereo partly drawn) registered an IC50 in [1] of 1420 nM.

Take `COc1ccc([C@H](C)NC(=O)CSc2nc3ccc(NC(=O)c4ccc(OC(C)C)c(C)c4OC)cc3s2)cc1`: the IC50 in test [1] stood at 220 nM; in the test with MDA-MB-468 it was 1810 nM; in the test with HEL it was 1290 nM.

The compound `CCCC(C)Oc1ccc(C(=O)Nc2ccc3nc(SCC(=O)N[C@@H](C)c4ccccc4)sc3c2)cc1CC` (stereo partly drawn) registered an IC50 in test [1] of more than 10000 nM.

In the case of `CCCC(C)Oc1ccc(C(=O)Nc2ccc3nc(SCC(=O)N[C@@H](C)c4cccc(OC)c4)sc3c2)c(OC)c1C` (stereo partly drawn), the IC50 in [1] is 270 nM; with MDA-MB-468, 500 nM; in the test with HEL, 870 nM.

With `N#CC[C@H](C1CCCC1)n1cc(-c2ncnc3[nH]ccc23)cn1` [RUXOLITINIB], the figures for the IC50 in the test with MDA-MB-468 and in the test on HEL were more than 20000 nM and 1400 nM, respectively.

In test [1], `COc1ccc([C@H](C)NC(=O)CNc2nc3ccc(NC(=O)c4ccc(OC)c(C)c4OC)cc3s2)cc1` registered an IC50 of 1490 nM.

For the compound `CCCC(C)Oc1ccc(C(=O)Nc2ccc3nc(SCC(=O)N[C@@H](C)c4ccccc4)sc3c2)c(C)c1C` (stereo partly drawn), the IC50 in [1] was 460 nM; in the test on MDA-MB-468 it was 810 nM; in the test on HEL, 930 nM.

In [1], `CCCC(C)Oc1ccc(C(=O)Nc2ccc3nc(SCC(=O)N[C@@H](C)c4ccccc4)sc3c2)c(OC)c1` (stereo partly drawn) displayed an IC50 of 2200 nM.

In [1], `CCCC(C)Oc1ccc(C(=O)Nc2ccc3nc(SCC(=O)N[C@@H](C)c4ccccc4)sc3c2)c(Cl)c1` (stereo partly drawn) yielded an IC50 of 1340 nM.

For `CCCC(C)Oc1ccc(C(=O)Nc2ccc3nc(SCC(=O)N[C@@H](C)c4ccccc4)sc3c2)cc1` (stereo partly drawn), the IC50 was 1600 nM in [1] (hepg2), 2210 nM with MDA-MB-468 and more than 10000 nM in the test with HEL.

In [1], `CCCC(C)Oc1ccc(C(=O)Nc2ccc3nc(SCC(=O)N[C@@H](C)c4ccccc4)sc3c2)c(F)c1` (stereo partly drawn) had an IC50 of more than 10000 nM.

In turn, `CCCC(C)Oc1ccc(C(=O)Nc2ccc3nc(SCC(=O)N[C@@H](C)c4ccccc4)sc3c2)cc1F` (stereo partly drawn) showed an IC50 in test [1] of more than 10000 nM.

`CCCc1cc(C(=O)Nc2ccc3nc(SCC(=O)N[C@@H](C)c4ccccc4)sc3c2)ccc1OC(C)CCC` (stereo partly drawn) registered an IC50 in test [1] of more than 10000 nM.

Consider `COc1ccc([C@H](C)NC(=O)CSc2nc3ccc(NC(=O)c4ccc(OCCN(C)C)c(C)c4OC)cc3s2)cc1`, for which the IC50 in test [1] was found to be 520 nM; with MDA-MB-468 it was 6570 nM; in the test with HEL it was 4980 nM.

On to `COc1ccc([C@H](C)NC(=O)CSc2nc3ccc(NC(=O)c4ccc(OCCN5CCOCC5)c(C)c4OC)cc3s2)cc1`, for which the IC50 in [1] is 240 nM; in the test with MDA-MB-468, 1770 nM; in the test on HEL, 3380 nM.

One may read the Kd as the concentration at which binding is half-saturated. Lower therefore signals a tighter complex. Regarding `O=[N+]([O-])c1ccc2c(c1)S(=O)(=O)C=C2`, the results for the IC50 in the test with MCF7, in the test on HEL and in the test with MDA-MB-453 were 1700 nM, 1590 nM and 4400 nM, respectively. In addition, the Activity in [2] is 62.3%; in test [3] it was 95%; in test [4], 71.1%. Binding in [5] was put at a Kd of 1530 nM.

Turning to `COc1ccc([C@H](C)NC(=O)CSc2nc3ccc(NC(=O)c4ccc(OC)c(C)c4OC)cc3s2)cc1`, the IC50 in [1] turned out to be 120 nM; in the test with MDA-MB-468, 2050 nM; in the test with HEL, 1340 nM.

With `CCCC(C)Oc1ccc(C(=O)Nc2ccc3nc(SCC(=O)N[C@@H](C)c4ccccc4)sc3c2)cc1Br` (stereo partly drawn), the IC50 in [1] came to 2150 nM.

For the compound `COCCOc1ccc(C(=O)Nc2ccc3nc(SCC(=O)N[C@@H](C)c4ccc(OC)cc4)sc3c2)c(OC)c1C`, the 50% inhibitory concentration (IC50) was 260 nM in [1], 1160 nM with MDA-MB-468 and 1440 nM with HEL.

In test [1], `COc1ccc([C@H](C)NC(=O)COc2nc3ccc(NC(=O)c4ccc(OC)c(C)c4OC)cc3s2)cc1` yielded an IC50 of 8860 nM.

For the compound `COc1ccc([C@H](C)NC(=O)CSc2nc3ccc(NC(=O)c4ccc(OCCN5CCCC5)c(C)c4OC)cc3s2)cc1`, the IC50 was 1030 nM in test [1], 3360 nM in the test on MDA-MB-468 and 10400 nM with HEL.

On to `CCC[C@@H](C)Oc1ccc(C(=O)Nc2ccc3nc(SCC(=O)N[C@@H](C)c4ccccc4)sc3c2)cc1C`, for which the IC50 in [1] is 900 nM.

With `CCC[C@H](C)Oc1ccc(C(=O)Nc2ccc3nc(SCC(=O)N[C@@H](C)c4ccccc4)sc3c2)cc1C`, the IC50 in test [1] worked out at 1200 nM.

Take `NS(=O)(=O)c1cccc2c1C(=O)c1cccc(O)c1C2=O`: the figures for the IC50 (in test [1]; in the test on MDA-MB-468; with HEL) were 98 nM, 730 nM and 1460 nM, respectively.

Consider `Cc1cc(Nc2nc(N[C@@H](C)c3ncc(F)cn3)ncc2Cl)[nH]n1` [AZD-1480], for which the half-maximal inhibitory concentration (IC50) in the test on MDA-MB-468 came out at 5870 nM; in the test on HEL, 730 nM.

In turn, `CCCC(C)Oc1ccc(C(=O)Nc2ccc3nc(SCC(=O)N[C@@H](C)c4ccccc4)sc3c2)c(F)c1F` (stereo partly drawn) returned an IC50 in [1] of more than 10000 nM.

In the case of `CCCC(C)Oc1ccc(C(=O)Nc2ccc3nc(SCC(=O)N[C@@H](C)c4ccc(O)cc4)sc3c2)c(OC)c1C` (stereo partly drawn), the IC50 in test [1] turned out to be 200 nM; in the test with MDA-MB-468, 700 nM; in the test on HEL it was 680 nM.

As to `CCCC(C)Oc1ccc(C(=O)Nc2ccc3nc(SCC(=O)N[C@@H](C)c4ccccc4)sc3c2)cc1C#N` (stereo partly drawn), the IC50 in test [1] was more than 10000 nM.

Consider `COc1ccc([C@H](C)NC(=O)CSc2nc3ccc(NC(=O)c4ccc(OCC(C)C)c(C)c4OC)cc3s2)cc1`, for which the IC50 in [1] came out at 200 nM; in the test with MDA-MB-468, 2020 nM; in the test on HEL it was 2050 nM.

For `CCCC(C)Oc1ccc(C(=O)Nc2ccc3nc(SCC(=O)N[C@@H](C)c4ccccc4)sc3c2)cc1Cl` (stereo partly drawn), the IC50 in test [1] is more than 10000 nM.

Regarding `CCCC(C)Oc1ccc(C(=O)Nc2ccc3nc(SCC(=O)N[C@@H](C)c4ccccc4O)sc3c2)c(OC)c1C` (stereo partly drawn), the IC50 in test [1] amounted to 170 nM; with MDA-MB-468, 590 nM; in the test on HEL, 970 nM.

Turning to `CCCC(C)Oc1ccc(C(=O)Nc2ccc3nc(SCC(=O)N[C@@H](C)c4ccccc4)sc3c2)cc1C` (stereo partly drawn), the IC50 in [1] is 950 nM; with MDA-MB-468, 730 nM; with HEL it was more than 10000 nM.

`CCCC(C)Oc1ccc(C(=O)Nc2ccc3nc(SCC(=O)N[C@@H](C)c4ccccc4)sc3c2)c(C)c1` (stereo partly drawn) displayed an IC50 in test [1] of 2720 nM.

In turn, `CCCC(C)Oc1ccc(C(=O)Nc2ccc3nc(SCC(=O)N[C@@H](C)c4ccccc4)sc3c2)cc1C(F)(F)F` (stereo partly drawn) yielded an IC50 in [1] of more than 10000 nM.

For the compound `CCCC(C)Oc1ccc(C(=O)Nc2ccc3nc(SCC(=O)N[C@@H](C)c4cccc(O)c4)sc3c2)c(OC)c1C` (stereo partly drawn), the IC50 is 150 nM in [1], 2240 nM in the test on MDA-MB-468 and 620 nM with HEL.
